Test system: Mus musculus
Assay: Toxicity in BALB/c nu/nu mouse xenografted with human DMS53 cells assessed as change in hematopoetic cells in splenic red pulp at 6 mg/kg, iv administered for 5 days a week measured after 21 days by hematoxylin and eosin staining method
Assay type: organism-based, DMS-53
Design: dose 6 mg/kg, route intravenous
Conditions: in vivo, 504 h
Procedure, shortened: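 DMS-53 xenografts in nude mice; dosing started at 100 mm3 tumor volume. Agents given iv via tail vein, 5 days/week for 21 days, vehicle 30% propylene glycol/saline, vehicle-treated controls. Mice sacrificed day 21. Body and organ weights and hematological indices recorded. Spleen, kidney, liver, heart, lungs and brain were stained with H&E, Perls' and Gomori Trichrome and read by an independent veterinary pathologist.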

`CCN(C)C(=S)NN=C(c1ccccn1)c1ccccn1.Cl` was tested, and the Activity was “Non-toxic”.

Reference: ChEMBL document CHEMBL2203173 (J Med Chem, 2012)
